Experimental findings from PubChem BioAssay AID1385 (PCMD, 2008) are described below.

SMILES strings stand for the structures. In all, about 200,000 compounds went through this assay and about 170 (0.085%) were called active. The sample holds actives, similar compounds and a random draw of the others, so the mix is not that of the screen. Values without a mark were called inactive.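 How the source made its calls: active means inhibition above 40% at the single screening dose; inactive means the rest.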

DNA repair protein RAD51 homolog 1 (Homo sapiens), sequence (Q06609 whole entry, looked up): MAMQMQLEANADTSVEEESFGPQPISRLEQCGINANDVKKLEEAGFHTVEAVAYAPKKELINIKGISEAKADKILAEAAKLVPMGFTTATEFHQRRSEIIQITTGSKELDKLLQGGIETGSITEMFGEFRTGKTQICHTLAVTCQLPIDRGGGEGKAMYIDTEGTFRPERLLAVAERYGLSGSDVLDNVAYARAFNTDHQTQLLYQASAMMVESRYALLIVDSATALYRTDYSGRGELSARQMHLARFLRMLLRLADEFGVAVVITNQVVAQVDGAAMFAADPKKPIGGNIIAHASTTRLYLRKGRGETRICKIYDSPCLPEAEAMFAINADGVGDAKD

This test has as its target DNA repair protein RAD51 homolog 1 (Homo sapiens) (UniProt Q06609). As to the kind of experiment: human RAD51 strand exchange inhibitors, primary screen, biochemical, fluorescence (AID 1385).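 Further: 0% = DMSO control wells and 100% = blanks with heterologous ssDNA.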 Conditions: hRad51 DNA strand exchange, fluorescence dequenching; at 10 µM; hits give high values. A digest of the protocol: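 System: human Rad51 nucleoprotein filaments preassembled on unlabelled ssDNA. Reagent: labelled 47-mer dsDNA for strand exchange. Schedule: 30-min compound preincubation and 15-min exchange, both room temperature. Measured by: FRET fluorescence dequenching, excitation 485 nm, emission 520 nm. Read-out: Fluorescence-based percent inhibition, control- and blank-normalised. Benchmarks: plate controls and plate blanks.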
Take `FC(F)(F)c1cccc(-c2nc(COc3ccc(Cl)cc3Cl)no2)c1`: the inhibition was 4.51%.

Take `CC(O)c1nc2c(c(=O)n(C)c(=O)n2C)n1C` (stereo not drawn): the inhibition was -23.8%.

On to `CC1CN(c2nc(Nc3ccccc3)nc(N)c2[N+](=O)[O-])CC(C)O1` (stereo not drawn), for which the inhibition was -23.5%.

Take `Cc1cc(NC(=O)OC(C)C)ccc1-c1ccc(NC(=O)OC(C)C)cc1C`: the inhibition is -19.8%.

Regarding `COc1ccc(NS(=O)(=O)c2ccc(N3CCOCC3)c(NC(=O)c3ccccc3Br)c2)cc1`, the inhibition was 17%.

Take `N#CC1=C(N)Oc2c(ccc3cccnc23)C1c1ccncc1` (stereo not drawn): the inhibition was 12.7%.

As for `COc1ccccc1-c1c(C#N)c(N)nc2c1CCC2`, the inhibition was -0.29%.

`Cc1cc(-c2nc(C)c(-c3nnc(SCC(=O)Nc4ccccc4)n3C)s2)no1`: the inhibition is -5%.

For `O=C1[C@@H]2C(c3cccnc3)=NO[C@@H]2C(=O)N1c1ccc(Cl)cc1Cl`, the inhibition was -42%.

Take `Cc1ccc(-c2csc(-c3cc(C)on3)n2)cc1`: the inhibition was 9.91%.

On to `COc1cccc(CC(=O)Nc2ccc(-c3csc(C)n3)cc2)c1`, for which the inhibition was 6%.

For `Cn1c(=O)c(=O)n(C)c2cc(S(=O)(=O)NCCN3CCN(c4ccccc4F)CC3)ccc21`, the inhibition was 0.68%.

Turning to `CCOC(=O)c1c(N)sc2c1CCCC2=O`, the inhibition was 10.5%.

For the molecule `OCC[C@H]1C[C@H](O)[C@@H](O)[C@]2(CCCCO2)O1`, the inhibition is -1.38%.

With `COc1ccccc1-n1c(SCC(=O)O)nc2sc3c(c2c1=O)CCC3`, the inhibition is 4.79%.

With `CCc1nc(NCCO)c(C#N)c2c1CCCC2`, the inhibition is 18.4%.

Consider `Cc1cc(Nc2ccc(N3CCOCC3)cc2)c2cccc(C)c2n1`, for which the inhibition is 15.5%.

Consider `Cc1ccc(C)c2c1cc(C)c1nnc(SCC(=O)Nc3cccc(C(=O)O)c3)n12`, for which the inhibition was 3.44%.

Turning to `NNC(=O)c1ccc(COCC(F)(F)C(F)F)cc1`, the inhibition is 1.4%.

Turning to `CCC(C)(C)NC(=O)C(c1ccc(O)cc1)N(C(=O)Cn1nnc2ccccc21)c1ccc(NC(C)=O)cc1` (stereo not drawn), the inhibition is -8.67%.

Regarding `CCSC1=NCCN1C(=O)c1ccc(S(=O)(=O)N(CC)CC)cc1`, the inhibition was 40.5% (active).

In the case of `N#Cc1ccc(Oc2ccc(C(F)(F)F)cc2NC(=O)c2ccc(F)cc2)cc1`, the inhibition is 18.6%.

With `Cc1ccc(NC(=O)C/C(N)=N/O)cc1Cl`, the inhibition is -4.43%.

Regarding `CCCc1nc2c(c(=O)c3ccccc3n2C)c(=O)n1-c1cc(C)cc(C)c1`, the inhibition was 20%.

For `O=C1N=C(N2CCc3ccccc3C2)S/C1=C\c1ccc(O)cc1`, the inhibition was -11.2%.

With `NC(=O)c1ccc(-c2csnn2)cc1`, the inhibition is 9.52%.

`CC(=O)N/C(=C\c1ccc(F)cc1)C(=O)NC(Cc1ccccc1)C(=O)O` (stereo not drawn): the inhibition was 5.67%.

Take `CCN(CC)CCOc1ccc2c(c1)C(=NNC(=O)c1ccccn1)c1cc(OCCN(CC)CC)ccc1-2`: the inhibition is 99% (active).

As for `CCN(CC)c1ccc(NC(=O)C2CCC(CNc3c(N4CCCC4)c(=O)c3=O)CC2)c(C)c1` (stereo not drawn), the inhibition is 15.6%.

For the molecule `O=C(NC1C2CC3CC(C2)CC1C3)c1ccc(N2CCNCC2)c([N+](=O)[O-])c1` (stereo not drawn), the inhibition was -5.43%.

For the molecule `CC(C)CC(=O)NC(=S)NCc1ccccc1`, the inhibition was 1.47%.

Take `COc1ccc(NC(=O)C2=C(C)NC(=O)NC2c2ccccc2[N+](=O)[O-])cc1` (stereo not drawn): the inhibition is 0.69%.

For the molecule `CCCOc1ccc(Cl)cc1Nc1nc(NCCO)nc(N2CCCC2)n1`, the inhibition was 6.75%.

For the molecule `Cc1ccc(CNC(=O)c2ccc3c(c2)S(=O)(=O)c2ccccc2C3=O)cc1`, the inhibition was 3.71%.

With `O=C(O)CC12CC3CC(C1)CC(n1ncc(NCc4ccc(F)cc4)c(Cl)c1=O)(C3)C2`, the inhibition was -1.62%.

As for `NCC(=O)c1cccc2ccc[n+]([O-])c12`, the inhibition was -0.26%.

With `COc1cccc(C(=O)Nc2ccc(NC(=O)c3ccco3)cn2)c1`, the inhibition is -3.19%.

`CCn1c(=O)c2cc(C(=O)Nc3cccc(C(C)=O)c3)sc2c2ccccc21`: the inhibition is -1.26%.

With `NC(=O)c1ccc(NC(=O)COC(=O)c2ccc([N+](=O)[O-])cc2)cc1`, the inhibition was -14.5%.

In the case of `C/C(Cc1ccccc1)=N\NC(=O)CNC(=O)c1ccccc1Cl`, the inhibition was 11.3%.

`COc1cccc(Nc2nc(N)c([N+](=O)[O-])c(NCc3ccco3)n2)c1`: the inhibition is 1.8%.

For the molecule `O=[N+]([O-])c1ccc2c(c1)C(O)n1nc(-c3ccccc3)nc1S2` (stereo not drawn), the inhibition was 0.18%.

On to `CCCc1ccc(C(=O)[C@@H]2[C@@H](C(C)=O)N3c4ccc(F)cc4C=C[C@@H]3[C@@]23C(=O)Nc2ccccc23)cc1`, for which the inhibition was 10.1%.

In the case of `COc1ccc(CCNC2=C(Cl)C(=O)N(Cc3ccccc3)C2=O)cc1OC`, the inhibition was 8.51%.

On to `NNC(=O)c1cccc(COCC(F)(F)C(F)F)c1`, for which the inhibition was 8.15%.

For `C=CCSc1nnc(NC(=O)c2ccc(NC(C)=O)cc2)s1`, the inhibition was 4.61%.

`O=C1/C(=C/c2coc3ccc(O)cc3c2=O)SC(=S)N1c1ccccc1`: the inhibition is -16.3%.

As for `Cc1ccc(N2C(=O)CN=C2Nc2nc(C)cc(C)n2)cc1`, the inhibition was 7.92%.

Turning to `CC(C)(C)n1cnnc1Sc1ccc([N+](=O)[O-])cn1`, the inhibition was 25.8%.

Take `Fc1ccc(Nc2nnns2)cc1`: the inhibition is -7.15%.

Regarding `COc1ccc(CN2CCOC2=O)cc1OC`, the inhibition is -3.27%.

`CCOC(=O)c1cc(C)nc(S(C)(=O)=O)c1C#N`: the inhibition is 16%.

Turning to `O=C(Nc1ccccc1)C1CC(=O)n2c(nc3ccccc32)N1` (stereo not drawn), the inhibition is 1.59%.

With `CN(C)CCCN(Cc1cc2cc3c(cc2[nH]c1=O)OCCO3)C(=O)NC1CCCCC1`, the inhibition is 0.9%.

In the case of `CC12CN3CCN(CC(C3)/C1=N\NC(=O)c1ccccc1N)C2`, the inhibition was -2.47%.

For the molecule `CCC(=O)NC(=Nc1nc2ccccc2s1)NC(=O)CC`, the inhibition was -4.35%.

Turning to `CC(C)CCN1NC2(CCC(C)CC2)NC1=S` (stereo not drawn), the inhibition was 7.9%.

As to `Nc1c(Cl)cc(S(N)(=O)=O)cc1S(N)(=O)=O`, the inhibition was 3.22%.

In the case of `Cc1ccc(NC(=O)/C(=C/c2ccc([N+](=O)[O-])cc2)NC(=O)c2ccccc2)cc1`, the inhibition is -17.5%.

For `CCOC(=O)c1ccc(S(=O)(=O)N(CCO)Cc2cc3cc(OC)c(OC)cc3[nH]c2=O)cc1`, the inhibition is -11%.

Consider `Cc1onc(-c2c(Cl)cccc2Cl)c1C(=O)NNC(=O)c1c(-c2c(Cl)cccc2Cl)noc1C`, for which the inhibition is 9.44%.

As to `CCn1c(SCC(=O)N/N=C/c2ccccc2OCC(=O)O)nnc1-c1ccc(C(C)(C)C)cc1`, the inhibition was 8.66%.

Turning to `CCCSc1ncccc1C(=O)O`, the inhibition is 14.8%.

The inhibition is the drop in the measured response relative to a control, in per cent.
